Measured values published in ChEMBL document CHEMBL4011621, “A Novel Series of Highly Potent Small Molecule Inhibitors of Rhinovirus Replication” (J Med Chem, 2017).

Key:
[1] = Antiviral activity against Human rhinovirus A71 infected in human H1HeLa cells assessed as protection against virus induced cytopathic effect after 3 days by MTT assay; type: functional, cell-based; details: Rhinovirus A, H1-HeLa, 72 h
In short: (§1)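 CPE-reduction assay in H1HeLa cells plated 2 d before. Equal volumes of virus and compound were added and held at 33 °C for 3 d under CO2. Supernatant was removed, then MTT was added for 1 h at 37 °C. Formazan was dissolved and read at 540 nm against a 690 nm reference. Survival was scaled between uninfected untreated wells (100%) and virus-only wells (0%); mean ± SD, three experiments.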

[2] = tested on: rhinovirus A21; assay: Antiviral activity against Human rhinovirus A21 infected in human H1HeLa cells assessed as protection against virus induced cytopathic effect after 3 days by MTT assay; type: functional, cell-based; details: Rhinovirus A, H1-HeLa, 72 h; in short: as §1
[3] = tested on: Poliovirus 3; assay: Antiviral activity against Human poliovirus 3 infected in human HeLa cells assessed as protection against virus induced cytopathic effect after 2 days by MTT assay; type: functional, cell-based; details: Enterovirus C, 48 h
In short: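 HeLa cells; MTT-based CPE reduction. Virus and compound added in equal volumes, incubated 37 °C for 2 d in CO2. Supernatant removed, MTT 1 h at 37 °C, formazan dissolved, absorbance 540 nm (690 nm reference). Uninfected untreated wells = 100% survival, virus-only = 0%. EC50 = 50% inhibition; means ± SD, three experiments.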

[4] = Cytotoxicity aganist human HeLa cells assessed as decrease in cell viability after 2 days by MTT assay; type: cell-based
[5] = Selectivity index, ratio of CC50 for human H1HeLa cells to EC50 for Human rhinovirus A21 infected in human H1HeLa cells; type: toxicity, cell-based; details: read-out: Ratio CC50/EC50
In short: (§2)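 H1HeLa cells plated 2 d ahead; virus plus compound (equal volumes) incubated 33 °C, 3 d, CO2. MTT 1 h at 37 °C, A540/A690. Survival scaled between uninfected untreated (100%) and virus-only (0%) wells to give EC50. CC50 = 50% cell death by MTT in H1HeLa. SI = CC50/EC50; at least three independent experiments.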

[6] = Selectivity index, ratio of CC50 for human H1HeLa cells to EC50 for Human rhinovirus A71 infected in human H1HeLa cells; type: toxicity, cell-based; details: read-out: Ratio CC50/EC50; in short: as §2
[7] = Selectivity index, ratio of CC50 for human HeLa cells to EC50 for human poliovirus 3 infected in human HeLa cells; type: toxicity, cell-based; details: read-out: Ratio CC50/EC50
In short: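 SI = CC50/EC50 in HeLa cells. CC50 = 50% cell death by MTT. EC50 = 50% inhibition of PV3 CPE by MTT after 2 d at 37 °C, survival scaled to uninfected (100%) and virus-only (0%) wells. At least three independent experiments.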

[8] = tested on: rhinovirus B14; assay: Antiviral activity against Human rhinovirus B14 infected in human H1HeLa cells assessed as protection against virus induced cytopathic effect after 3 days by MTT assay; type: functional, cell-based; details: Rhinovirus B, H1-HeLa, 72 h
[9] = Cytotoxicity against human H1HeLa cells assessed as decrease in cell viability after 3 days by MTT assay; type: cell-based, H1-HeLa

Structure (SMILES) | EC50 [1] [µM] | EC50 [2] [µM] | EC50 [3] [µM] | CC50 at 48 h [4] [µM] | selectivity ratio [5] | selectivity ratio [6] | selectivity ratio [7] | EC50 [8] [µM] | CC50 at 72 h [9] [µM]
CCC(C)OC(=O)c1ccc2ccc(Oc3ccnc(C(=O)NC)c3)cc2c1 (configuration not stated) | 0.013 | 0.41 | 0.35 | 9 | 39 | 1200 | 26 | > 16 | 16
CNC(=O)c1cc(Oc2ccc3c(C)c(C(=O)O)sc3c2)ccn1 | > 100 | > 100 | > 100 | > 100 | – | – | – | > 100 | > 100
CCOC(=O)c1cc2ccc(Oc3ccnc(C(=O)NC)c3)cc2o1 | 1.4 | 66 | > 100 | > 100 | > 1.5 | > 71 | – | > 100 | > 100
CCOC(=O)c1sc2cc(Oc3ccnc(C(=O)NC)c3)ccc2c1N | > 0.11 | > 0.11 | > 0.45 | 0.45 | – | – | – | > 0.11 | 0.11
CNC(=O)c1cc(Oc2ccc3c(C)c(C(=O)N(C)C)sc3c2)ccn1 | > 42.5 | > 42.5 | > 44.4 | 44.4 | – | – | – | > 42.5 | 42.5
CNC(=O)c1cc(Oc2ccc3cc(C(=O)OC)sc3c2)ccn1 | 4.6 | 75.6 | > 68.3 | 68.3 | > 1.3 | > 22 | – | > 100 | > 100
CCNC(=O)c1sc2cc(Oc3ccnc(C(=O)NC)c3)ccc2c1C | > 100 | > 100 | > 100 | > 100 | – | – | – | > 100 | > 100
CCOC(=O)c1sc2cc(Oc3ccnc(C(=O)OC)c3)ccc2c1C | 15 | > 24.9 | > 26.2 | 26.2 | – | 1.7 | – | > 24.9 | 24.9
CCOC(=O)c1sc2cc(OC)ccc2c1C | 3.8 | > 100 | 1.8 | > 100 | – | > 26 | > 56 | > 100 | > 100
CCOC(=O)c1sc2cc(O)ccc2c1C | > 82 | > 82 | 9.4 | 46.6 | – | – | 5 | > 82 | 82
CCOC(=O)c1cc2ccc(Oc3ccncc3)cc2s1 | 7.3 | > 42.4 | > 43.9 | 43.9 | – | 5.8 | – | > 42.4 | 42.4
CNC(=O)c1cc(Oc2ccc3ccc(C(=O)Oc4ccccc4)cc3c2)ccn1 | 8.27 | > 100 | 60.1 | > 100 | – | > 12 | > 1.7 | > 100 | > 100
CCOC(=O)c1cc2ccc(O)cc2s1 | 8.9 | > 52.3 | > 46.9 | 46.9 | – | 5.9 | – | > 52.3 | 52.3
CNC(=O)c1ccc(Oc2ccc3c(C)c(C(=O)OC(C)C)sc3c2)cn1 | 1.7 | 3.3 | > 12.9 | 12.9 | 2.3 | 4.5 | – | > 7.6 | 7.6
CCOC(=O)c1sc2cc(Oc3ccccc3)ccc2c1C | 1.7 | 1 | > 47.6 | 47.6 | > 100 | > 59 | – | > 100 | > 100
CCOC(=O)c1cc2ccc(OC)cc2s1 | 5.1 | > 70.9 | 13.1 | 44.4 | – | 14 | 3.4 | > 70.9 | 70.9
